Assay results published in paper PMC6558985 (Nature chemical biology, 2019).
Positions count from the first letter of the chain named.

Experiments:
Assay type in all cases: biochemical, D. melanogaster
Dm-spastin Q488V = molecular target: T1, Dm-spastin Q488V (Drosophila melanogaster, UniProt Q8I0P1, DEL311-372/Q488V); test: Steady-state ATPase activity, NADH-coupled assay, Dm-spastin Q488V
T1 sequence (Q8I0P1 with tags, fused parts or gaps DEL311-372/Q488V limits assumed): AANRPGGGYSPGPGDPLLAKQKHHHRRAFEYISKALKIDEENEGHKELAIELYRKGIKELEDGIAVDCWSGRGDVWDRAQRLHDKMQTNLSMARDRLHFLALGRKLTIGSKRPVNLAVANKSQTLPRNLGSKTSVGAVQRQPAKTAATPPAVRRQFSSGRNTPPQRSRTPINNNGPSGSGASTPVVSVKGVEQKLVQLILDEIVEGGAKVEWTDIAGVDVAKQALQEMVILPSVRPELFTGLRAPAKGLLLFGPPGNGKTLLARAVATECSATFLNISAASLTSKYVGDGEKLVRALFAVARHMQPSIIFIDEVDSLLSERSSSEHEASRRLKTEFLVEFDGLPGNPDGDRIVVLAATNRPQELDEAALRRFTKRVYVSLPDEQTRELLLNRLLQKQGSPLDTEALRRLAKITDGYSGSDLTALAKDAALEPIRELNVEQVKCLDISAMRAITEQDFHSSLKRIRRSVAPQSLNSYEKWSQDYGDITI
In short: (§1)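 Recombinant Dm-spastin, wildtype or point mutants, assayed by steady-state ATPase with NADH-coupled read-out at 0.5 mM MgATP over a test-compound concentration series. Data were fit to a sigmoidal dose-response equation to give IC50, average ± s.d., n = 3. Separately, rates across ATP concentrations were fit to a cooperative Michaelis-Menten equation for kcat and K1/2.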

Dm-spastin N527C = molecular target: T2, Dm-spastin N527C (Drosophila melanogaster, UniProt Q8I0P1, DEL311-372/N527C); test: Steady-state ATPase activity, NADH-coupled assay, Dm-spastin N527C
T2 sequence (Q8I0P1 with tags, fused parts or gaps DEL311-372/N527C limits assumed): T1 sequence (Q8I0P1 with tags, fused parts or gaps DEL311-372/Q488V limits assumed) with V218Q, N257C
In short: as §1

Dm-spastin WT = molecular target: T3, Dm-spastin WT (Drosophila melanogaster, UniProt Q8I0P1, DEL311-372); test: Steady-state ATPase activity, NADH-coupled assay, Dm-spastin wildtype
T3 sequence (Q8I0P1 with tags, fused parts or gaps DEL311-372 limits assumed): T1 sequence (Q8I0P1 with tags, fused parts or gaps DEL311-372/Q488V limits assumed) with V218Q
In short: as §1

Dm-spastin T692A = molecular target: T4, Dm-spastin T692A (Drosophila melanogaster, UniProt Q8I0P1, DEL311-372/T692A); test: Steady-state ATPase activity, NADH-coupled assay, Dm-spastin T692A
T4 sequence (Q8I0P1 with tags, fused parts or gaps DEL311-372/T692A limits assumed): T1 sequence (Q8I0P1 with tags, fused parts or gaps DEL311-372/Q488V limits assumed) with V218Q, T422A
In short: as §1

Dm-spastin N527T = molecular target: T5, Dm-spastin N527T (Drosophila melanogaster, UniProt Q8I0P1, DEL311-372/N527T); test: Steady-state ATPase activity, NADH-coupled assay, Dm-spastin N527T
T5 sequence (Q8I0P1 with tags, fused parts or gaps DEL311-372/N527T limits assumed): T1 sequence (Q8I0P1 with tags, fused parts or gaps DEL311-372/Q488V limits assumed) with V218Q, N257T
In short: as §1

Dm-spastin S689A = molecular target: T6, Dm-spastin S689A (Drosophila melanogaster, UniProt Q8I0P1, DEL311-372/S689A); test: Steady-state ATPase activity, NADH-coupled assay, Dm-spastin S689A
T6 sequence (Q8I0P1 with tags, fused parts or gaps DEL311-372/S689A limits assumed): T1 sequence (Q8I0P1 with tags, fused parts or gaps DEL311-372/Q488V limits assumed) with V218Q, S419A
In short: as §1

Dm-spastin = molecular target: T7, Dm-spastin (Drosophila melanogaster, UniProt Q8I0P1, DEL311-372); test: In vitro microtubule-severing assay; settings: 2 µM inhibitor, 0.5 mM MgATP, 15 nM Dm-spastin
T7 sequence (Q8I0P1 with tags, fused parts or gaps DEL311-372 limits assumed): T1 sequence (Q8I0P1 with tags, fused parts or gaps DEL311-372/Q488V limits assumed) with V218Q

Row | IC50 (Dm-spastin Q488V) | IC50 (Dm-spastin N527C) | reduction of potency by N527C mutation relative to Dm-spastin WT (Dm-spastin N527C; P-loop mutation) | IC50 (Dm-spastin WT) | selectivity for Dm-spastin over four other AAA proteins (Dm-spastin WT; 2 µM (Fig. 2 legend; text says 10 µM), 0.5 mM MgATP) | effect on kcat of Dm-spastin across a range of ATP concentrations (Dm-spastin WT; MgATP 0.027 to 3 mM) | IC50 (Dm-spastin T692A) | reduction of potency by T692A mutation relative to Dm-spastin WT (Dm-spastin T692A; sensor-II mutation) | IC50 (Dm-spastin N527T) | IC50 (Dm-spastin S689A) | change of potency by S689A mutation relative to Dm-spastin WT (Dm-spastin S689A; sensor-II mutation) | potency on Dm-spastin ATPase relative to compound 4 (more potent) (Dm-spastin WT; 0.5 mM MgATP) | Dm-spastin dependent microtubule-severing (Dm-spastin) | Structure (SMILES) | effect on K1/2 of Dm-spastin across a range of ATP concentrations (Dm-spastin WT; MgATP 0.027 to 3 mM)
1 | ~12.5 µM | 2.9 ± 0.5 µM | ~ 3 fold | 1 ± 0.6 µM | increased selectivity for Dm-spastin | not substantial changes in kcat | 1.5 ± 0.4 µM | ~ 2 fold | > 30 µM | 0.9 ± 0.2 µM | no substantial difference |  |  | CN1CCN(c2nc(Nc3cc(-c4ccccc4)[nH]n3)c3ccccc3n2)CC1 [compound 4, 2-(4-methylpiperazin-1-yl)-N-(5-phenyl-1H-pyrazol-3-yl)quinazolin-4-amine] | increases in K1/2 at higher compound concentrations
2 |  |  |  | 0.106 ± 0.035 µM |  |  |  |  |  |  |  | ~ 10 fold | blocked | C[C@@H]1CNCCN1c1nc(Nc2cc(C(C)(C)C)[nH]n2)c2ccccc2n1 [compound 5, (R)-N-(5-(tert-butyl)-1H-pyrazol-3-yl)-2-(2-methyl-piperazin-1-yl)quinazolin-4-amine] | 
